Measured values reported in ChEMBL document CHEMBL3108696, “Structure-activity relationships of chromone derivatives toward the mechanism of interaction with and inhibition of breast cancer resistance protein ABCG2” (J Med Chem, 2013).

Legend:
[1] = target: T1, Broad substrate specificity ATP-binding cassette transporter ABCG2 (Homo sapiens, UniProt Q9UNQ0); assay: Binding affinity to ABCG2 (unknown origin) expressed in HEK293 cells assessed as modulation of 5D3 binding at 5 uM after 45 mins by flow cytometric analysis relative to Ko143; type: cell-based; conditions: hek293, 0.75 h
T1 sequence (Q9UNQ0 whole entry): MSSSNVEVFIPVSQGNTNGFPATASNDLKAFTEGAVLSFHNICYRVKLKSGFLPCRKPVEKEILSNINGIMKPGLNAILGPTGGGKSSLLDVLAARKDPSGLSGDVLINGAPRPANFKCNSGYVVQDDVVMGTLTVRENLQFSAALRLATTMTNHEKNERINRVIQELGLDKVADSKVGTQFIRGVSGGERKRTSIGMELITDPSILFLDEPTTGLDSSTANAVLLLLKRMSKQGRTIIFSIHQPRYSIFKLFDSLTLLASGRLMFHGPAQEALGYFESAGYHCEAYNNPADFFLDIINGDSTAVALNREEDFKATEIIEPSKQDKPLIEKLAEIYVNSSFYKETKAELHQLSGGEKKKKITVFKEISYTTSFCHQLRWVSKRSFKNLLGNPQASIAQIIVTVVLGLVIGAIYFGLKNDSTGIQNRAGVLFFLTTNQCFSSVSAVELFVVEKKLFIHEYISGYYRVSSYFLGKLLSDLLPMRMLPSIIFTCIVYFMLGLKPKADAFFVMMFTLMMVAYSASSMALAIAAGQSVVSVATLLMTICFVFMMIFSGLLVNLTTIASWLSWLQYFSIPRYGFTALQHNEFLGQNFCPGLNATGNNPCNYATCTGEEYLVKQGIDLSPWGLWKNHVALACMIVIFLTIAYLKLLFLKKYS
How it was run: (§1)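 5D3 shift assay on ABCG2-transfected HEK293 cells (0.5 × 10^6 cells/tube) in PBS with 0.5% BSA. Compound at 2 or 5 μM plus 5D3 anti-ABCG2 antibody or isotype control (1 μg/mL), 45 min at 37 °C. Anti-mouse Alexa Fluor 488 secondary (3 μg/mL), 30 min at 37 °C. Binding read by flow cytometry, expressed relative to 2 μM Ko143 (100%). Mean ± SD of ≥3 independent experiments.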

[2] = target: T1, Broad substrate specificity ATP-binding cassette transporter ABCG2; assay: Binding affinity to ABCG2 (unknown origin) expressed in HEK293 cells assessed as modulation of 5D3 binding at 2 uM after 45 mins by flow cytometric analysis relative to Ko143; type: cell-based; conditions: hek293, 0.75 h; how it was run: as §1
[3] = target: T1, Broad substrate specificity ATP-binding cassette transporter ABCG2; assay: Inhibition of human ABCG2 expressed in Sf9 insect cell membranes assessed as inhibition of quercetin-stimulated ATPase activity after 30 mins by colorimetric analysis in presence of sodium orthovanadate; conditions: for inhibition (INH): human, sf9, 0.5 h
How it was run: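 Quercetin (2 μM)-stimulated vanadate-sensitive ATPase assay on cholesterol-loaded ABCG2 Sf9 membranes (10 μg/sample) in Tris/NaCl buffer, pH 8.0. Compound at 0.01, 0.03, 0.5 and 2 μM. ATP-Mg 3.9 mM, 30 min at 37 °C. Released phosphate read colorimetrically at 880 nm. IC50 estimated as 50% inhibition of initial activity; three independent experiments.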

[4] = target: T1, Broad substrate specificity ATP-binding cassette transporter ABCG2; assay: Inhibition of human ABCG2 ATPase activity expressed in Sf9 insect cell membranes at 2 uM after 30 mins by colorimetric analysis relative to basal control in presence of sodium orthovanadate; conditions: sf9, 0.5 h
How it was run: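 Basal vanadate-sensitive ATPase assay on cholesterol-loaded membranes from human ABCG2-expressing Sf9 cells (0.5 mg/mL; 10 μg/sample). Buffer: 50 mM Tris-HCl, 50 mM NaCl, pH 8.0, with azide, ouabain, DTT and EGTA, ± 0.33 mM orthovanadate. Compound at 2 μM, or substrates nilotinib 0.1 μM, quercetin 2 μM, prazosin 20 μM. ATP-Mg 3.9 mM, 30 min at 37 °C. Phosphate read by molybdate/ascorbate at 880 nm.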

ABCG2 [5] = target: T2, ABCG2 (Homo sapiens, UniProt Q9UNQ0); assay: Inhibition of ABCG2 (unknown origin)-mediated pheophorbide A efflux expressed in HEK293 cells at 1 to 5 uM after 30 mins by flow cytometric analysis relative to control; type: cell-based; conditions: HEK293 cells expressing ABCG2, probe pheophorbide A, read-out: Imax
T2 sequence (Q9UNQ0 whole entry): T1 sequence (Q9UNQ0 whole entry)
How it was run: (§2)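 Cells seeded at 1.5 × 10^5 cells/well and grown 48 h were exposed to BODIPY-prazosin (0.2 μM) or pheophorbide A (2 μM) for 30 min at 37 °C with or without compound. After washing and trypsinization, intracellular fluorescence was read by flow cytometry (FL4, ≥10 000 events). Percent inhibition = (C−M)/(Cev−M)×100, where Cev is from ABCG2-negative control cells.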

[6] = target: T1, Broad substrate specificity ATP-binding cassette transporter ABCG2; assay: Inhibition of ABCG2 (unknown origin)-mediated BODIPY-prazosin efflux expressed in HEK293 cells at 1 to 5 uM after 30 mins by flow cytometric analysis; type: cell-based; conditions: hek293, 0.5 h; how it was run: as §2
[7] = target: Multidrug resistance-associated protein 1 (Homo sapiens, UniProt P33527); assay: Inhibition of ABCC1 (unknown origin)-mediated calcein-AM efflux expressed in HEK293 cells at 5 uM after 30 mins by flow cytometric analysis; type: cell-based; conditions: hek293, 0.5 h
[8] = target: ATP-dependent translocase ABCB1 (Homo sapiens, UniProt P08183); assay: Inhibition of ABCB1 (unknown origin)-mediated rhodamine 123 efflux expressed in mouse NIH/3T3 cells at 5 uM after 30 mins by flow cytometric analysis; type: cell-based; conditions: nih/3t3, 0.5 h
ABCG2 [9] = target: T2, ABCG2; assay: Inhibition of ABCG2 (unknown origin)-mediated mitoxantrone efflux expressed in HEK293 cells at 5 to 10 uM after 30 mins by flow cytometric analysis relative to control; type: cell-based; conditions: HEK293 cells expressing ABCG2, probe mitoxantrone, read-out: Imax
[10] = target: T1, Broad substrate specificity ATP-binding cassette transporter ABCG2; assay: Inhibition of ABCG2 (unknown origin)-mediated mitoxantrone efflux expressed in HEK293 cells after 30 mins by flow cytometric analysis; type: cell-based
[11] = target: T1, Broad substrate specificity ATP-binding cassette transporter ABCG2; assay: Inhibition of ABCG2-mediated mitoxantrone efflux in mitoxantrone-selected human H460 cells after 30 mins by flow cytometric analysis; type: cell-based
ABCG2 [12] = target: T2, ABCG2; assay: Inhibition of ABCG2-mediated mitoxantrone efflux in mitoxantrone-selected human H460 cells at 5 to 10 uM after 30 mins by flow cytometric analysis relative to control; type: cell-based; conditions: probe mitoxantrone, read-out: Imax
[13] = target: T1, Broad substrate specificity ATP-binding cassette transporter ABCG2; assay: Stimulation of human ABCG2 ATPase activity expressed in Sf9 insect cell membranes at 2 uM after 30 mins by colorimetric analysis relative to basal control in presence of sodium orthovanadate; conditions: sf9, 0.5 h

Multidrug resistance-associated protein 1, sequence (P33527 whole entry): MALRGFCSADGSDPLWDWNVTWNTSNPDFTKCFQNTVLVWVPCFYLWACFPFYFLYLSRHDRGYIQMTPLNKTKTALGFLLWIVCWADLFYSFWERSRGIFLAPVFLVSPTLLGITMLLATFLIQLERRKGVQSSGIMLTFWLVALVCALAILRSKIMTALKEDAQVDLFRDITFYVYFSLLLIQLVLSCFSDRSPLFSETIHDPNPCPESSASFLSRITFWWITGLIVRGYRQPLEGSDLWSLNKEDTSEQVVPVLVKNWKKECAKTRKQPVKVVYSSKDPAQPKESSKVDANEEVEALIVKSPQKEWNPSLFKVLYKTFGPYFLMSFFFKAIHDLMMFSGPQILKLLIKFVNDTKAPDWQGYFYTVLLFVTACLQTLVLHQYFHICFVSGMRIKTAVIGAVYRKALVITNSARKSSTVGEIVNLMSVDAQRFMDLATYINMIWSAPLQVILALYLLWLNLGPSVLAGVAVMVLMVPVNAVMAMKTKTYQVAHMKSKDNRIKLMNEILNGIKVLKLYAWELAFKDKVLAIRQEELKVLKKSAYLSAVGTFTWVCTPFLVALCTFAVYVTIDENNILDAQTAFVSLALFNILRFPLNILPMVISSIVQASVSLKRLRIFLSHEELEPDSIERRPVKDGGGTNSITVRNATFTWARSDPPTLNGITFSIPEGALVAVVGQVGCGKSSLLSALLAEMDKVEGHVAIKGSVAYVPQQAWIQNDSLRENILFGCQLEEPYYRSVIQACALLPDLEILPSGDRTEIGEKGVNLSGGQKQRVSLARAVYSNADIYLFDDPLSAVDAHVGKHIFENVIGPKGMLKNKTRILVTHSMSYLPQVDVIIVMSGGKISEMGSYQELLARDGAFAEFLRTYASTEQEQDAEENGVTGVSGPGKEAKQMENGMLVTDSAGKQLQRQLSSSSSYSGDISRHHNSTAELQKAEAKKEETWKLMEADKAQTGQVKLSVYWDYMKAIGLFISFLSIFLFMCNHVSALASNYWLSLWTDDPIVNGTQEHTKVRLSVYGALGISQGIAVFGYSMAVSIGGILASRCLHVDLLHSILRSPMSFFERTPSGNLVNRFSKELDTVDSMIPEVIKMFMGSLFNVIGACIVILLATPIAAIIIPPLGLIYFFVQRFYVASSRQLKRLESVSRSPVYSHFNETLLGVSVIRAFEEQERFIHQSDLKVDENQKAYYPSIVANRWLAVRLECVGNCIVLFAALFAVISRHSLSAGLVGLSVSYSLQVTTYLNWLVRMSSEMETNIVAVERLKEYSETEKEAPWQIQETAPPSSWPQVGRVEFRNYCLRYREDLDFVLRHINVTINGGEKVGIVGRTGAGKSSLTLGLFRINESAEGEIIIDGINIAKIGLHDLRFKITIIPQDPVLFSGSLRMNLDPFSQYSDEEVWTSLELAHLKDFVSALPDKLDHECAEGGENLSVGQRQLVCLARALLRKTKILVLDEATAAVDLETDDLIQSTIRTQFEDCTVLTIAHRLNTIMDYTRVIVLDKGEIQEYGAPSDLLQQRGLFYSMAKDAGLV
ATP-dependent translocase ABCB1, sequence (P08183 whole entry): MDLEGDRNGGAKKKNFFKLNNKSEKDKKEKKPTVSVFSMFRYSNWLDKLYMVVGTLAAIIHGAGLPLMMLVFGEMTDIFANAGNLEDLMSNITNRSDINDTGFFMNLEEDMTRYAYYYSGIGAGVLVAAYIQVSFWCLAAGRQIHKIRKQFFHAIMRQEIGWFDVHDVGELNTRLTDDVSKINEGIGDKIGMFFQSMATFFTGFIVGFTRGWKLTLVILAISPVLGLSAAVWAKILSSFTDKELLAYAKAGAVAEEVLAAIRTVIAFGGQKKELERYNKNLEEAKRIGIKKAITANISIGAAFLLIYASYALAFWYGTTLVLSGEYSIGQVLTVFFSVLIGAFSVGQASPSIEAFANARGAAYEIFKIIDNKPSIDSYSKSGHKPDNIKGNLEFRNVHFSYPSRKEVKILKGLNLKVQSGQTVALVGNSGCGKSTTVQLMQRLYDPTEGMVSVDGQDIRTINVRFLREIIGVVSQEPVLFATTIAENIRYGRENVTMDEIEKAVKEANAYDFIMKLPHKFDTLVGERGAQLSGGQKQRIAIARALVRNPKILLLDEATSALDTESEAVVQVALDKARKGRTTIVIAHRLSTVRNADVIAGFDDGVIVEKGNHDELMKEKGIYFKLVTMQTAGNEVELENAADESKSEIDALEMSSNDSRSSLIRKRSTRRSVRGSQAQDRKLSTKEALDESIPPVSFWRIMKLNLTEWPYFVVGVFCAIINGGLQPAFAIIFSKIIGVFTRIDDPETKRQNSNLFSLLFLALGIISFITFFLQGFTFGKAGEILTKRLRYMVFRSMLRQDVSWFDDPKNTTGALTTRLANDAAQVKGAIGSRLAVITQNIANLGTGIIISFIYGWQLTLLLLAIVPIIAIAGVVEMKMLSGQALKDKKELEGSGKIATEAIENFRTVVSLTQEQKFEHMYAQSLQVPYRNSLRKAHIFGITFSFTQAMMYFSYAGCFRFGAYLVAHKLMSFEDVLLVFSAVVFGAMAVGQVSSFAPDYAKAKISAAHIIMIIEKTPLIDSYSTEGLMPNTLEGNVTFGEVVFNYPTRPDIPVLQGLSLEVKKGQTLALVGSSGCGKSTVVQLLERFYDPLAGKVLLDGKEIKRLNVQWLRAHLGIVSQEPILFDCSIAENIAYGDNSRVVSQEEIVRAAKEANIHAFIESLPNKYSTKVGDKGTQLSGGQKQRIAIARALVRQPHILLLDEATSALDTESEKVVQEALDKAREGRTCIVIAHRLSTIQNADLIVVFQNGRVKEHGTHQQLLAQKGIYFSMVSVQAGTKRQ

SMILES | Activity [1] [%] | Activity [2] [%] | IC50 [3] [nM] | inhibition (INH) [3] | inhibition (INH) [4] | Emax at 0.5 h (ABCG2 [5]) [%] | inhibition (INH) [6] | inhibition (INH) [7] | inhibition (INH) [8] | Emax at 0.5 h (ABCG2 [9]) [%] | EC50 [10] [nM] | EC50 [11] [nM] | Emax at 0.5 h (ABCG2 [12]) [%] | fold change (FC) [13]
COc1ccc2[nH]cc(CCNC(=O)c3cc(=O)c4c(OCc5ccc(Br)cc5)cccc4o3)c2c1 | 103.5 | 100.5 | 380 | Dose-dependent effect | Active | 80 | Active | Not Active | Not Active | 98 | 130 | 50 | 107 | –
CN(CCc1cn(C)c2ccccc12)C(=O)c1cc(=O)c2c(OCc3ccc(Br)cc3)cccc2o1 | 98.9 | 76.4 | > 2000 | Dose-dependent effect | Active | 80 | Active | Not Active | Not Active | 88 | 1000 | 500 | 84 | –
CN(CCc1c[nH]c2ccccc12)C(=O)c1cc(=O)c2c(OCc3ccc(Br)cc3)cccc2o1 | 95.9 | 74.6 | > 2000 | Dose-dependent effect | Active | 80 | Active | Not Active | Not Active | 105 | 1110 | 570 | 89 | –
COc1ccc2[nH]cc(CCN(C)C(=O)c3cc(=O)c4c(OCc5ccc(Br)cc5)cccc4o3)c2c1 | 97.4 | 82.8 | > 2000 | Dose-dependent effect | Active | 80 | Active | Not Active | Not Active | 101 | 960 | 530 | 96 | –
COc1ccc2[nH]cc(CCNC(=O)c3cc(=O)c4cc(OCc5ccc(Br)cc5)ccc4o3)c2c1 | 99.9 | 93.3 | 530 | Dose-dependent effect | Not Active | 80 | Active | Not Active | Not Active | 108 | 290 | 100 | 109 | –
CN(CCc1c[nH]c2ccccc12)C(=O)c1cc(=O)c2cc(OCc3ccc(Br)cc3)ccc2o1 | 79.4 | 47.6 | > 2000 | Dose-dependent effect | Not Active | – | – | – | – | 54 | 2580 | 1670 | 50 | –
CN(CCc1cn(C)c2ccccc12)C(=O)c1cc(=O)c2cc(OCc3ccc(Br)cc3)ccc2o1 | 72.1 | 40.9 | > 2000 | Dose-dependent effect | Not Active | – | – | – | – | 50 | 2060 | 2150 | 61 | –
COc1ccc2[nH]cc(CCNC(=O)c3cc(=O)c4ccc(OCc5ccc(Br)cc5)cc4o3)c2c1 | 90.1 | 64.6 | 10 | Dose-dependent effect | – | – | – | – | – | 80 | 1270 | 1540 | 93 | 2.1
O=C(NCc1cn(Cc2ccccc2)nn1)c1cc(=O)c2c(OCc3ccc(Br)cc3)cccc2o1 | 95.4 | 74.3 | 430 | Dose-dependent effect | Not Active | – | – | – | – | 78 | 1520 | 500 | 76 | –
O=C(NCc1cn(Cc2ccc(Br)cc2)nn1)c1cc(=O)c2c(OCc3ccc(Br)cc3)cccc2o1 | 91.8 | 78.7 | 930 | Dose-dependent effect | Not Active | – | – | – | – | 95 | 570 | 710 | 76 | –
O=C(NCc1cn(CCc2c[nH]c3ccccc23)nn1)c1cc(=O)c2c(OCc3ccc(Br)cc3)cccc2o1 | 105.2 | 93.1 | 250 | Dose-dependent effect | Active | – | – | – | – | 87 | 490 | 460 | 86 | –
CN(CCc1c[nH]c2ccccc12)Cc1cc(=O)c2c(OCc3ccc(Br)cc3)cccc2o1.Cl | 95.4 | 57.4 | > 2000 | Dose-dependent effect | Active | – | – | – | – | 46 | 1770 | 1110 | 104 | –
COc1ccc2[nH]cc(CCN(C)Cc3cc(=O)c4c(OCc5ccc(Br)cc5)cccc4o3)c2c1 | 102.5 | 82.3 | 820 | Dose-dependent effect | Active | – | – | – | – | 75 | 1130 | 600 | 106 | –
O=c1c(O)c(-c2ccc(O)c(O)c2)oc2cc(O)cc(O)c12 [QUERCETIN] | – | – | – | – | – | – | – | – | – | – | – | – | – | 4.1
